Test results as given in ChEMBL document CHEMBL1129494, “Structure-based design of lipophilic quinazoline inhibitors of thymidylate synthase” (J Med Chem, 1996).

Tests used:
GC3/MTK- [1] = test: Inhibition of GC3/M TK- (human adenocarcinoma) cell growth in vitro.; assay type: functional, cell-based
Method in brief: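 Thymidine kinase-deficient human adenocarcinoma GC3/M TK- cells seeded at 10 000 cells/well in RPMI-1640 with 10% fetal calf serum and 0.5% DMSO. Compound given as nine 2-fold serial dilutions over a 5 day incubation, then 4 h MTT and spectrophotometric formazan read after DMSO dissolution. IC50 from semilog plots of the mean of four growth assessments relative to control cultures.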

L1210 [2] = test: (§1) Inhibition of L1210 (murine leukemia) cell growth in vitro.; assay type: functional, Mus musculus
Method in brief: (§2)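 Murine L1210 leukemia cells seeded at 1000 cells/well in RPMI-1640 containing 5% fetal calf serum and 0.5% DMSO, exposed to nine 2-fold serial dilutions for 3 days. Growth was read by MTT (4 h), with formazan dissolved in DMSO and measured spectrophotometrically. IC50 comes from semilog concentration plots of the mean of four assessments per dilution versus control growth.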

GC3/MTK- [3] = test: (§3) Inhibitory activity of compound against growth of thymidine kinase-deficient human adenocarcinoma cell line (GC3/M TK-) in tissue culture; assay type: functional
Method in brief: (§4)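 MTT colorimetric growth assay in the thymidine kinase-deficient human adenocarcinoma line. Seeded at 10 000 cells/well in RPMI-1640 with 10% fetal calf serum and 0.5% DMSO. Nine 2-fold serial dilutions of compound, 5 day incubation, then 4 h MTT. Formazan dissolved in DMSO and read spectrophotometrically. IC50 taken from semilog plots of the mean of four growth assessments per dilution, relative to control cultures.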

L1210 [4] = test: Inhibition of murine L1210 cell line tissue culture growth; assay type: functional, cell-based; details: Mus musculus; method in brief: as §2
CCRF-CEM [5] = test: (§5) Inhibition of CCRF-CEM (human leukemia) cell growth in vitro.; assay type: functional, cell-based
Method in brief: (§6)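 MTT colorimetric growth assay (modified Mosmann) in CCRF-CEM human leukemia cells seeded at 10 000 cells/well in RPMI-1640 with 5% fetal calf serum and 0.5% DMSO. Nine 2-fold serial dilutions of compound, 5 day incubation, then 4 h MTT and formazan dissolved in DMSO for spectrophotometric reading. IC50 taken from semilog plots of the mean of four growth assessments per dilution relative to control cultures.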

CCRF-CEM [6] = test: Inhibitory activity of compound against growth of human leukemias (CCRF-CEM) cell line in tissue culture; assay type: functional
Method in brief: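 CCRF-CEM human leukemia cells seeded at 10 000 cells/well in RPMI-1640 with 5% fetal calf serum and 0.5% DMSO. Exposed to nine 2-fold serial dilutions for 5 days, followed by 4 h with MTT. Formazan dissolved in DMSO and measured spectrophotometrically. IC50 read from semilog plots of the mean of four growth assessments per dilution versus control growth.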

GC3/MTK- [7] = test: as §3; assay type: functional; parameters: concentration or dose not given beside the values; method in brief: as §4
[8] = biological target: Thymidylate synthase (Escherichia coli) (UniProt C3SWJ7)
[9] = biological target: Thymidylate synthase (Homo sapiens) (UniProt P04818)
[10] = biological target: Thymidylate synthase (Escherichia coli) (UniProt C3SWJ7); remark: listed apart in the source
L1210 [11] = test: as §1; assay type: functional, Mus musculus; parameters: concentration or dose not given beside the values; method in brief: as §2
CCRF-CEM [12] = test: Inhibitory activity of compound against growth of human leukemias (CCRF-CEM) in tissue culture; assay type: functional; method in brief: as §6
[13] = biological target: Thymidylate synthase (Homo sapiens) (UniProt P04818); remark: listed apart in the source
CCRF-CEM [14] = test: Activity for growth inhibition in tissue culture of human leukemias( CCRF-CEM); assay type: functional, cell-based; method in brief: as §6
CCRF-CEM [15] = test: as §5; assay type: functional; parameters: concentration or dose not given beside the values; method in brief: as §6

Sequence of Thymidylate synthase (Escherichia coli) (C3SWJ7 1-264): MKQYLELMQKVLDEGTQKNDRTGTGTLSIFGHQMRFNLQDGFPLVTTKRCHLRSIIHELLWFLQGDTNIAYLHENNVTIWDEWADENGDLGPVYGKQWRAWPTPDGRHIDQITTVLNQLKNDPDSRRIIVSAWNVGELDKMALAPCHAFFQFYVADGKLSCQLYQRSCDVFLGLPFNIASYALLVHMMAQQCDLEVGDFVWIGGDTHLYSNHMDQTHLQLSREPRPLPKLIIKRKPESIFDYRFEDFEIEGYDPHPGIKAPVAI
Sequence of Thymidylate synthase (Homo sapiens) (P04818 2-313 limits assumed): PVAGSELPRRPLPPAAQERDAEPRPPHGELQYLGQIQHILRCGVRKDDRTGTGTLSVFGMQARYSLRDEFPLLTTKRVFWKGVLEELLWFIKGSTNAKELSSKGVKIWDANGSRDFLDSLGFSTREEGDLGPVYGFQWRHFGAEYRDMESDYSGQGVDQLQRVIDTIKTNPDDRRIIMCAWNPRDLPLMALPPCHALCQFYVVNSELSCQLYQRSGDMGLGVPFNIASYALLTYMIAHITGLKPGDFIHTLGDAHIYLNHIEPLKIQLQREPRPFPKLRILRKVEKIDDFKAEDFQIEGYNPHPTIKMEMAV

IC50 (L1210 [4])	IC50 (CCRF-CEM [5])	Kis [8]	Kis [9]	Kii [10]	Kii [13]	IC50 (CCRF-CEM [14])	SMILES	IC50 (GC3/MTK- [1])	Inhibition (L1210 [2])	Inhibition (GC3/MTK- [3])	Inhibition (CCRF-CEM [6])	Inhibition (GC3/MTK- [7])	Inhibition (L1210 [11])	Inhibition (CCRF-CEM [12])	Inhibition (CCRF-CEM [15])
> 2.2 µM	> 4.3 µM	–	–	–	–	–	C#CCN(Cc1ccc2nc(C)nc(O)c2c1)c1cccc(C(F)(F)F)c1	> 4.3 µM	35%	25%	41%	–	–	–	–
> 10 µM	> 10 µM	0.13 µM	0.083 µM	0.28 µM	0.19 µM	–	C#CCN(Cc1ccc2nc(C)nc(O)c2c1)c1ccc(S(=O)(=O)N2CCN(C)CC2)cc1	> 10 µM	–	–	–	17%	27%	24%	–
> 4 µM	–	0.85 µM	0.36 µM	3.7 µM	0.77 µM	> 4 µM	C#CCN(Cc1ccc2nc(C)nc(O)c2c1)c1ccc(Cl)cc1	–	–	–	–	–	25%	–	20%
